Measurements taken from ChEMBL document CHEMBL4732107, “Synthesis and anticancer activity evaluation of naphthalene-substituted triazole spirodienones” (Eur J Med Chem, 2021).
Activity calls are given as the source filed them. The calls are words filed in the database; no cut-off is given here.

Columns and labels:
[1] = tested on: 4T1; assay: Antitumor activity against mouse 4T1 cells implanted in mouse assessed as reduction in tumor weight at 1 mg/kg, ip administered daily for 12 days; assay type: functional, organism-based; settings: time 12.0 day
Method in brief: (§1)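 Mice bearing orthotopic 4T1 tumors were randomized into 4 groups (n = 6) once tumors reached about 100 mm2. Groups received vehicle, test compound at 1 or 2 mg/kg, or doxorubicin at 1 mg/kg, given i.p. every day. Body weight and tumor volume were recorded daily. Tumors were excised and weighed at the end, and inhibition was calculated against the saline control.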

[2] = Toxicity in mouse implanted with mouse 4T1 cells assessed as change in body weight at 1 mg/kg, ip administered daily for 12 days measured daily during compound dosing; assay type: organism-based; settings: in vivo, 288 h, time 12 day; method in brief: as §1
[3] = tested on: 4T1; assay: Antitumor activity against mouse 4T1 cells implanted in mouse assessed as tumor growth inhibition at 1 mg/kg, ip administered daily for 12 days relative to control; assay type: functional; settings: 4T1, ip, 288 h, time 12 day, read-out: TGI; method in brief: as §1
[4] = tested on: MDA-MB-231; assay: Antiproliferative activity against human MDA-MB-231 cells assessed as reduction in cell viability measured after 5 days by beckman coulter counting method; assay type: functional, cell-based; settings: MDA-MB-231, 120 h
[5] = tested on: A549; assay: Antiproliferative activity against human A549 cells assessed as reduction in cell viability measured after 5 days by beckman coulter counting method; assay type: functional, cell-based; settings: A549, 120 h
Method in brief: (§2)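 Cells kept in DMEM with 10% FBS, 4 mM glutamine, 1 mM sodium pyruvate, penicillin/streptomycin and amphotericin, at 37 °C in 5% CO2. Seeded at 20,000 per well, then exposed to 5 concentrations for 5 days, with DMSO as vehicle. Viable cells counted on a cell viability analyzer. Viability expressed as treated/vehicle count, and IC50 taken from dose-response curves.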

[6] = tested on: HeLa; assay: Antiproliferative activity against human HeLa cells assessed as reduction in cell viability measured after 5 days by beckman coulter counting method; assay type: functional, cell-based; settings: 120 h
[7] = tested on: MCF7; assay: Antiproliferative activity against human MCF7 cells assessed as reduction in cell viability measured after 5 days by beckman coulter counting method; assay type: functional, cell-based; settings: MCF7, 120 h; method in brief: as §2
[8] = tested on: MDA-MB-231; assay: Cell cycle arrest in human MDA-MB-231 cells assessed as accumulation at G2 phase at 1 uM measured after 24 hrs by propidium iodide staining based flow cytometry (reference value: 5.77%); assay type: functional
Method in brief: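 MDA-MB-231 cells were seeded at 5 × 10^5 cells/mL and treated for 24 h. They were then trypsinized and washed twice in cold PBS. Cells were resuspended in PBS, stained with PI for 15 min at room temperature in the dark, and analyzed by flow cytometry.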

[9] = tested on: MDA-MB-231; assay: Induction of apoptosis in human MDA-MB-231 cells assessed as early apoptotic cells at 1 uM measured after 24 hrs by annexin V-FITC/propidium iodide staining based flow cytometry (reference value: 1.49%); assay type: functional
[10] = tested on: MDA-MB-231; assay: Cell cycle arrest in human MDA-MB-231 cells assessed as accumulation at S phase at 1 uM measured after 24 hrs by propidium iodide staining based flow cytometry (reference value: 19.84%); assay type: functional
[11] = tested on: MDA-MB-231; assay: Induction of apoptosis in human MDA-MB-231 cells assessed as late apoptotic cells at 1 uM measured after 24 hrs by annexin V-FITC/propidium iodide staining based flow cytometry (reference value: 2.84%); assay type: functional
[12] = tested on: MDA-MB-231; assay: Cell cycle arrest in human MDA-MB-231 cells assessed as accumulation at G1 phase at 1 uM measured after 24 hrs by propidium iodide staining based flow cytometry (reference value: 74.39%); assay type: functional
[13] = tested on: MDA-MB-231; assay: Induction of apoptosis in human MDA-MB-231 cells assessed as viable cells at 1 uM measured after 24 hrs by annexin V-FITC/propidium iodide staining based flow cytometry (reference value: 90.9%); assay type: functional; settings: read-out: Activity
[14] = tested on: MDA-MB-231; assay: Induction of apoptosis in human MDA-MB-231 cells assessed as necrotic cells at 1 uM measured after 24 hrs by annexin V-FITC/propidium iodide staining based flow cytometry (reference value: 4.74%); assay type: functional

Row | IC50 [4] | IC50 [5] | IC50 [6] | Compound | other results
1 |  |  |  | COc1cccc2c1C(=O)c1c(O)c3c(c(O)c1C2=O)C[C@@](O)(C(=O)CO)C[C@@H]3O[C@H]1C[C@H](N)[C@H](O)[C@H](C)O1 [DOXORUBICIN] | Activity [1]: Active; Activity [2]: Non-Toxic; inhibition in vivo at 1 mg/kg [3]: 45.1%
2 | 70 nM | 140 nM | 120 nM | O=C1C=CC2(C=C1)OCC(=O)N2c1nc(-c2ccc3ccccc3c2)nn1-c1ccccc1 | 
3 | 80 nM | 180 nM | 130 nM | O=C1C=CC2(C=C1)OCC(=O)N2c1nc(-c2ccc3c(c2)Cc2ccccc2-3)nn1-c1ccc(C(F)(F)F)cc1 | 
4 | 0.8 nM | 25.2 nM | 45.3 nM | O=C1C=CC2(C=C1)OCC(=O)N2c1nc(-c2cccc(Cl)c2)nn1-c1ccccc1 | IC50 [7]: 4.11 nM
5 | 70 nM | 150 nM | 110 nM | O=C1C=CC2(C=C1)OCC(=O)N2c1nc(-c2ccc3c(c2)Cc2ccccc2-3)nn1-c1ccccc1 | 
6 | 260 nM | 1520 nM | 570 nM | Cc1ccc(-n2nc(-c3cccc4ccccc34)nc2N2CCOC23C=CC(=O)C=C3)cc1 | 
7 | 110 nM | 430 nM | 150 nM | O=C1C=CC2(C=C1)OCCN2c1nc(-c2cccc3ccccc23)nn1-c1ccccc1 | 
8 | 130 nM | 320 nM | 260 nM | CC1CN(c2nc(-c3ccc4ccccc4c3)nn2-c2ccccc2)C2(C=CC(=O)C=C2)O1 (stereo not given) | 
9 | 40 nM |  | 140 nM | Cc1ccc(-n2nc(-c3cccc4ccccc34)nc2N2C(=O)COC23C=CC(=O)C=C3)cc1 | 
10 | 100 nM | 180 nM | 110 nM | CC1OC2(C=CC(=O)C=C2)N(c2nc(-c3cccc4ccccc34)nn2-c2ccccc2)C1=O (stereo not given) | 
11 | 60 nM |  | 300 nM | CC1OC2(C=CC(=O)C=C2)N(c2nc(-c3ccc4ccccc4c3)nn2-c2ccc3ccccc3c2)C1=O (stereo not given) | 
12 | 50 nM | 100 nM | 290 nM | O=C1C=CC2(C=C1)OCC(=O)N2c1nc(-c2ccc3ccccc3c2Br)nn1-c1ccccc1 | 
13 | 30 nM | 110 nM | 150 nM | Cc1ccc(-n2nc(-c3ccc4ccccc4c3)nc2N2C(=O)COC23C=CC(=O)C=C3)cc1 | 
14 | 50 nM | 250 nM | 210 nM | O=C1C=CC2(C=C1)OCC(=O)N2c1nc(-c2ccc3ccccc3c2)nn1-c1ccc2ccccc2c1 | 
15 | 50 nM | 860 nM | 140 nM | COc1ccc(-n2nc(-c3ccc4ccccc4c3)nc2N2C(=O)C(C)OC23C=CC(=O)C=C3)cc1 (stereo not given) | 
16 | 70 nM | 310 nM | 120 nM | CC1OC2(C=CC(=O)C=C2)N(c2nc(-c3ccc4ccccc4c3)nn2-c2ccccc2)C1=O (stereo not given) | 
17 | 60 nM | 260 nM | 200 nM | COc1ccc(-n2nc(-c3ccc4ccccc4c3)nc2N2C(=O)COC23C=CC(=O)C=C3)cc1 | 
18 | 120 nM | 130 nM | 100 nM | Cc1ccccc1-n1nc(-c2cccc3ccccc23)nc1N1C(=O)COC12C=CC(=O)C=C2 | 
19 | 50 nM | 170 nM | 110 nM | O=C1C=CC2(C=C1)OCC(=O)N2c1nc(-c2ccc3ncccc3c2)nn1-c1ccccc1 | 
20 | 100 nM | 170 nM | 70 nM | O=C1C=CC2(C=C1)OCC(=O)N2c1nc(-c2ccc3c(c2)OCCO3)nn1-c1ccccc1 | 
21 | 80 nM | 320 nM | 200 nM | O=C1C=CC2(C=C1)OCC(=O)N2c1nc(-c2ccc(F)c3ccccc23)nn1-c1ccccc1 | 
22 | 100 nM | 1210 nM | 530 nM | Cc1ccc(-n2nc(-c3ccc4ccccc4c3)nc2N2C(=O)C(C)OC23C=CC(=O)C=C3)cc1 (stereo not given) | 
23 | 160 nM | 2000 nM | 520 nM | Cc1ccc(-n2nc(-c3ccc4ccccc4c3)nc2N2CCOC23C=CC(=O)C=C3)cc1 | 
24 |  |  |  | COc1ccc(/C=C\c2cc(OC)c(OC)c(OC)c2)cc1O [COMBRETASTATIN A4] | Activity [8]: 18.16%; Activity [9]: 8.57%; Activity [10]: 27.34%; Activity [11]: 20%; Activity [12]: 54.49%; viability at 1 µM [13]: 58.6%; Activity [14]: 12.8%
25 | 230 nM |  | 370 nM | O=C1C=CC2(C=C1)OCCN2c1nc(-c2ccc3ccccc3c2)nn1-c1ccccc1 | 
26 | 70 nM | 400 nM | 720 nM | O=C1C=CC2(C=C1)OCC(=O)N2c1nc(-c2ccc3ccccc3c2)nn1-c1ccc(Cl)cc1 | 
27 | 70 nM | 460 nM | 390 nM | O=C1C=CC2(C=C1)OCC(=O)N2c1nc(-c2ccc3ccccc3c2)nn1-c1ccc(C(F)(F)F)cc1 | 

Row | Compound | IC50 [4] | IC50 [5] | IC50 [6] | other results
28 | Cn1c(CCCC(=O)O)nc2cc(N(CCCl)CCCl)ccc21 [BENDAMUSTINE] | 13300 nM |  | > 20000 nM | 
